Assay results from paper PMC8204096 (Clinical & Translational Immunology, 2021).
Read-outs that look alike come from different tables or passages of the source.

Assays:
[1] = test system: CD4+ and CD8+ T cells from human PBMCs; experiment: Anti-CD3/anti-CD28-mediated T-cell activation counter-screen; format: cell-based; details: anti-CD3 and anti-CD28 overnight, concentrations up to 10 μM
In short: (§1)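 Human PBMCs were pre-treated for 30 min with titrating concentrations of test compound. They were then stimulated overnight at 37°C with soluble anti-CD28 (CD28.2, 5 μg mL−1) and plate-bound anti-CD3 (HIT3a, 0.5 µg mL−1). CD69 on CD4+ and CD8+ T cells and on CD19+ B cells was measured by flow cytometry.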

purified human B cells = experiment: Human B-cell proliferation; format: cell-based; details: 100 nM added at time of activation; TLR9 or anti-IgM/CD40L with IL-4 or IL-21
In short: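 Healthy-donor B cells were enriched untouched and labelled with CFSE. Stimuli were CpG ODN 2006, or F(ab′)2 anti-IgM (1 µg mL−1), or anti-IgM/MEGACD40L (1 μg mL−1) with IL-4 or IL-21 (each 20 ng mL−1). Cells were cultured with or without 100 nm test compound in serum-free X-VIVO 10 for 3–5 days, then analysed by flow cytometry.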

[2] = test system: splenic germinal center B cells; experiment: Sheep red blood cell thymus-dependent immunisation model; format: in vivo; details: mouse, 8 days BID, all doses tested
In short: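 Mice were dosed orally BID at 10 mL kg−1 with test compound or vehicle from day 1 to day 9. On day 2 they received washed sheep red blood cells i.p. (2 × 10⁹ cells). Spleens were collected on day 9, 3 h after the last dose. Germinal centre B cells (CD3−CD19+B220+CD38lowGL7+CD95+) were enumerated by flow cytometry, with 8–20 mice per group.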

[3] = test system: B cells in whole blood of dosed healthy individuals; experiment: Phase 1; format: in vivo, human
In short: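 Heparinised whole blood from trial participants (test compound or placebo, BID) was stimulated with 0.1 μg mL−1 dextran-conjugated anti-IgD (IA6-2) for 18–24 h at 37°C/5% CO2. Samples were stained for CD19 and CD69, RBC-lysed and fixed. CD69 on CD19+, CD27− and CD27+ B cells was standardised with MESF beads. Inhibition was calculated relative to pre-dose samples.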

[4] = test system: CD19+ B cells from human PBMCs; experiment: Antigen-independent B-cell activation by anti-CD3/anti-CD28-activated T cells; format: cell-based
In short: as §1

[5] = test system: B cells in mouse whole blood; experiment: Anti-IgD-induced B-cell activation; format: cell-based; details: read-out: IC50, CD62L downregulation on B cells
[6] = test system: basophils in human whole blood; experiment: FcεR-mediated basophil degranulation; format: cell-based; details: read-out: IC50, anti-IgE-mediated basophil degranulation (CD63)
[7] = test system: B220+ mouse splenic B cells; experiment: Anti-IgM-induced B-cell activation; format: cell-based; details: read-out: IC50, CD69 induction on B cells
In short: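 Splenic B cells were bead-isolated from OTII mice and pre-treated with test compound for 30 min at 37°C. They were incubated on ice with biotinylated goat F(ab′)2 anti-mouse IgM (10 μg mL−1, 15 min), then OVA-conjugated anti-biotin (10 min), with compound present throughout. They were co-cultured with dye-labelled CD4+ T cells for 72 h at 37°C. The frequency of CD69+ B220+ B cells was measured by flow cytometry.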

[8] = test system: CD19+ B cells from human PBMC; experiment: Anti-IgD-induced B-cell activation; format: cell-based; details: read-out: IC50, CD69 induction on B cells
In short: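 PBMCs from healthy donors were isolated by density gradient. They were incubated for 30 min with titrating concentrations of test compound or DMSO, then stimulated overnight at 37°C with rabbit F(ab′)2 anti-human IgD (5 μg mL−1). After Fc block and staining for 30 min on ice, the frequency of CD69+ cells among CD19+ B cells was measured by flow cytometry.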

[9] = test system: NP-specific IgM antibody titres; experiment: NP-Ficoll T cell-independent; format: in vivo; details: mouse, oral BID for 10 days
[10] = test system: mouse splenic B cells and OTII CD4+ T cells; experiment: BCR-mediated antigen presentation to T cells; format: cell-based; details: read-out: IC50, BCR-mediated antigen presentation to OVA323-339-specific T cells (T-cell proliferation)
BTK = BTK (Mus musculus, UniProt P35991); experiment: in vivo
BTK, sequence (P35991 whole entry): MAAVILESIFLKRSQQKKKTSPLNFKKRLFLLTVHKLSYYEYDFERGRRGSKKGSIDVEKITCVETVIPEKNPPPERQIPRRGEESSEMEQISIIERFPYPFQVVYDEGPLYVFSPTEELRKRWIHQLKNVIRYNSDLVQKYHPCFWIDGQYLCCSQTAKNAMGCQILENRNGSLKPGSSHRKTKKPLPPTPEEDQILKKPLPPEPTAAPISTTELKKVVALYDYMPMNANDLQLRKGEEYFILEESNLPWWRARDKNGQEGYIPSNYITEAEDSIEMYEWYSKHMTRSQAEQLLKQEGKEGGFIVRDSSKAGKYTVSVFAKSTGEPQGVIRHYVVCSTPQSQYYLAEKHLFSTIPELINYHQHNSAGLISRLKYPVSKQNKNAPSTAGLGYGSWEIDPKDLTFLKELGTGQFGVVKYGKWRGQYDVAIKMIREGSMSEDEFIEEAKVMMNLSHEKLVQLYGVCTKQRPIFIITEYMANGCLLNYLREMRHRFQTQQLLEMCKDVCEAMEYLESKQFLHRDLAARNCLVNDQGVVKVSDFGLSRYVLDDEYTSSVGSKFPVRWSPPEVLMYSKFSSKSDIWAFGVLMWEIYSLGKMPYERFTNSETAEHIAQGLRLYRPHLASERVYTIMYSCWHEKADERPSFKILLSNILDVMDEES

[11] = test system: B cells in human whole blood; experiment: Anti-IgD-induced B-cell activation; format: cell-based; details: read-out: IC50, B-cell activation in whole blood, stimulated cells
[12] = Homo sapiens, B-cell, read-out: average (± SD) CD69 inhibition at 24 h post-last dose
[13] = Homo sapiens, B-cell, read-out: pre-dose average CD69 inhibition in naïve B cells

SMILES: Cn1cc(Nc2nccc(-c3ccc4c(c3)CN(C3COC3)CC[C@H]4NC(=O)c3cn(C(C)(C)C)nn3)n2)cn1 [BIIB091]
- inhibition of CD4+ or CD8+ T-cell activation (CD69) [1]: did not inhibit
- effect on B-cell proliferative responses (purified human B cells): potently blocked
- frequency of total splenic B cells [2]: unchanged
- inhibition of CD69 upregulation in naïve B cells ([3]; 50 mg BID, 1 and 2 h post-dosing): complete
- inhibition at 50 mg [3, 12]: -5.8%
- inhibition at 150 mg [3, 12]: 19%
- inhibition at 300 mg [3, 12]: -2.8%
- inhibition at 150 mg [3, 13]: ≥ 90%
- inhibition at 300 mg [3, 13]: ≥ 90%
- inhibition of T cell-dependent, antigen-independent B-cell activation (CD69) [4]: did not inhibit
- IC50 [5]: 40 ± 24 nM
- IC50 [6]: 106 nM
- IC50 [7]: 16 ± 11 nM
- IC50 [8]: 5.4 ± 0.5 nM
- ED50 for NP-specific IgM antibody titres [9]: 1.95 mg/kg
- IC50 [10]: 22 ± 8 nM
- IC50 (BTK): 3.1 nM

SMILES: Cc1cc(-c2ccnc(Nc3cnn(C)c3)n2)ccc1CNC(=O)N1CC(OC(C)C)C1 [BIIB068]
- IC50 [11]: 3500 nM
